Test results from ChEMBL document CHEMBL1144220, “Screening helix-threading peptides for RNA binding using a thiazole orange displacement assay” (Bioorg Med Chem, 2008).
Square brackets hold non-standard residues; d marks the D form. Peptide text beside a SMILES is read from it. * marks the point of attachment. X1 = C=CCc1ccc(-c2cc(Nc3ccc(CN)cc3)c3cccc(C(=O)*)c3n2)cc1; X2 = C=CCc1ccc(-c2cc(Nc3ccccc3)c3cccc(C(=O)*)c3n2)cc1; AllylGly = C=CC[C@H](N)C(=O)O; Dap = NC[C@H](N)C(=O)O

Assays:
[1] = Displacement of thiazole orange from RNA A by fluorescent intercalator displacement assay
Procedure, shortened: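 Pre-formed complex of RNA A (100 nM) with thiazole orange (50 nM), in 50 mM Bis-Tris·HCl pH 7.0, 100 mM NaCl, 10 mM MgCl2, 15 min. Added to a peptide titration and held ~15 min at 25 °C. Fluorescence read at ex 485 / em 535 nm, minus dye-only background. […] Three independent runs, mean ± SD.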

[2] = test system: RNA A (synthetic); assay: Binding affinity to RNA A by quantitative ribonuclease V1 footprinting assay

Row | Structure (SMILES) | Kd [1] | Binding affinity [2] | Activity [1]
1 | C=CCc1ccc(-c2cc(Nc3ccccc3)c3cccc(C(=O)N[C@@H](CCCNC(=N)N)C(=O)N[C@@H](CC(N)=O)C(=O)N[C@@H](CC(N)=O)C(=O)N[C@@H](CC=C)C(N)=O)c3n2)cc1 (X2-RNN[AllylGly]-NH2) | 14.2 µM | – | –
2 | NC[C@H]1O[C@H](O[C@H]2[C@H](O)[C@@H](O[C@H]3O[C@H](CO)[C@@H](O)[C@H](N)[C@H]3O)[C@H](N)C[C@@H]2N)[C@H](O)[C@@H](O)[C@@H]1O [KANAMYCIN] | > 100 µM | – | –
3 | CC(C)C[C@@H]1NC(=O)[C@H](CC(N)=O)NC(=O)[C@H](CCCNC(=N)N)NC(=O)c2cccc3c(Nc4ccccc4)cc(nc23)-c2ccc(cc2)C/C=C/C[C@@H](C(N)=O)NC1=O | 18.9 µM | – | –
4 | NCCCC[C@H]1NC(=O)[C@@H](Cc2ccccc2)NC(=O)[C@H](CN)NC(=O)c2cccc3c(Nc4ccc(CN)cc4)cc(nc23)-c2ccc(cc2)C/C=C/C[C@@H](C(N)=O)NC1=O | 4.4 µM | 8.6 µM | –
5 | C=CCc1ccc(-c2cc(Nc3ccccc3)c3cccc(C(=O)N[C@@H](CCCNC(=N)N)C(=O)N[C@H](CC(C)C)C(=O)N[C@H](CC(C)C)C(=O)N[C@@H](CC=C)C(N)=O)c3n2)cc1 | > 30 µM | – | –
6 | CC(C)C[C@@H]1NC(=O)[C@H](CC(C)C)NC(=O)[C@H](CCCNC(=N)N)NC(=O)c2cccc3c(Nc4ccccc4)cc(nc23)-c2ccc(cc2)C/C=C/C[C@@H](C(N)=O)NC1=O | > 30 µM | – | –
7 | CC(C)[C@H](NC(=O)[C@H](CO)NC(=O)CCCN)C(=O)NCc1ccc(Nc2ccnc3c(C(=O)N[C@@H](CCCNC(=N)N)C(N)=O)cccc23)cc1 | 13.2 µM | 3.3 µM | –
8 | CC(C)C[C@@H]1NC(=O)[C@H](CCCNC(=N)N)NC(=O)c2cccc3c(Nc4ccccc4)cc(nc23)-c2ccc(cc2)C/C=C/C[C@@H](C(N)=O)NC(=O)[C@H](CC(N)=O)NC1=O | 6.2 µM | – | –
9 | N=C(N)NCCC[C@@H]1NC(=O)c2cccc3c(Nc4ccccc4)cc(nc23)-c2ccc(cc2)C/C=C/C[C@@H](C(N)=O)NC(=O)[C@@H](CC(N)=O)NC(=O)[C@@H](CC(N)=O)NC1=O | 13.4 µM | – | –
10 | C=CCc1ccc(-c2cc(Nc3ccccc3)c3cccc(C(=O)N[C@@H](CCCNC(=N)N)C(=O)N[C@@H](CC(C)C)C(=O)N[C@@H](CC(C)C)C(=O)N[C@@H](CC=C)C(N)=O)c3n2)cc1 | > 30 µM | – | –
11 | NC[C@@H]1O[C@H](O[C@H]2[C@@H](O)[C@H](O[C@H]3[C@@H](O)[C@H](N)C[C@H](N)[C@H]3O[C@H]3O[C@H](CN)[C@@H](O)[C@H](O)[C@H]3N)O[C@@H]2CO)[C@H](N)[C@@H](O)[C@@H]1O | > 60 µM | – | –
12 | CC(C)C[C@H]1NC(=O)[C@H](CCCNC(=N)N)NC(=O)c2cccc3c(Nc4ccccc4)cc(nc23)-c2ccc(cc2)C/C=C/C[C@@H](C(N)=O)NC(=O)[C@@H](CC(C)C)NC1=O | 10.1 µM | – | –

Stronger by Kd [1], values ahead:

Row | Kd [1] | Binding affinity [2] | Activity [1] | Structure (SMILES)
13 | 0.22 µM | 0.05 µM | – | NCCCC[C@@H]1NC(=O)[C@H](CN)NC(=O)c2cccc3c(Nc4ccc(CN)cc4)cc(nc23)-c2ccc(cc2)C/C=C/C[C@@H](C(N)=O)NC(=O)CNC1=O
14 | 0.71 µM | 0.33 µM | – | C=CCc1ccc(-c2cc(Nc3ccc(CN)cc3)c3cccc(C(=O)N[C@@H](CN)C(=O)N[C@@H](CCCCN)C(=O)NCC(=O)N[C@@H](CC=C)C(N)=O)c3n2)cc1 (X1-[Dap]KG[AllylGly]-NH2)
15 | 3.9 µM | – | – | N=C(N)NCCC[C@@H]1NC(=O)c2cccc3c(Nc4ccccc4)cc(nc23)-c2ccc(cc2)C/C=C/C[C@@H](C(N)=O)NC(=O)CNC1=O
16 | 0.35 µM | – | – | N=C(N)NCCC[C@@H]1NC(=O)c2cccc3c(Nc4ccccc4)cc(nc23)-c2ccc(cc2)C/C=C/C[C@@H](C(N)=O)NC(=O)CNC(=O)[C@H](CCCCN)NC1=O
17 | 2.7 µM | 2.3 µM | – | NCCCC[C@H]1NC(=O)[C@H](Cc2ccccc2)NC(=O)[C@H](CN)NC(=O)c2cccc3c(Nc4ccc(CN)cc4)cc(nc23)-c2ccc(cc2)C/C=C/C[C@@H](C(N)=O)NC1=O
18 | 3.6 µM | – | – | N=C(N)NCCC[C@@H]1NC(=O)c2cccc3c(Nc4ccccc4)cc(nc23)-c2ccc(cc2)C/C=C/C[C@@H](C(N)=O)NC1=O
19 | 0.6 µM | 0.27 µM | 96% | NCCCC[C@H]1NC(=O)CNC(=O)[C@H](CN)NC(=O)c2cccc3c(Nc4ccc(CN)cc4)cc(nc23)-c2ccc(cc2)C/C=C/C[C@@H](C(N)=O)NC1=O
20 | 1.4 µM | – | – | N=C(N)NCCC[C@@H]1NC(=O)c2cccc3c(Nc4ccccc4)cc(nc23)-c2ccc(cc2)C/C=C/C[C@@H](C(N)=O)NC(=O)[C@H](CC(N)=O)NC(=O)[C@H](CC(N)=O)NC1=O
